Active and inactive are the calls of the source. The rule behind the calls is not given here.
What was measured:
[1] = Tmax in mouse at 10 mg/kg, po; type: ADME, organism-based; settings: in vivo
[2] = MRTinfinity in mouse at 10 mg/kg, po; type: ADME, organism-based; settings: in vivo
[3] = biological target: Tyrosine-protein kinase CSK (Homo sapiens) (UniProt P41240); assay: Inhibition of human CSK at 1 uM relative to control
OCI-AML-3 = assay: Antileukemic activity against human OCI-AML3 cells harboring NRAS-Q61L mutant xenografted in immunodeficient mouse assessed as tumor volume at 15 mg/kg/day, po qd administered on day 21 post implantation measured on day 20 post dose (reference value: 100%); type: functional
[4] = biological target: Cytoplasmic tyrosine-protein kinase BMX (Homo sapiens) (UniProt P51813); settings: 1 uM
Chain of Cytoplasmic tyrosine-protein kinase BMX (Homo sapiens) (P51813 whole entry): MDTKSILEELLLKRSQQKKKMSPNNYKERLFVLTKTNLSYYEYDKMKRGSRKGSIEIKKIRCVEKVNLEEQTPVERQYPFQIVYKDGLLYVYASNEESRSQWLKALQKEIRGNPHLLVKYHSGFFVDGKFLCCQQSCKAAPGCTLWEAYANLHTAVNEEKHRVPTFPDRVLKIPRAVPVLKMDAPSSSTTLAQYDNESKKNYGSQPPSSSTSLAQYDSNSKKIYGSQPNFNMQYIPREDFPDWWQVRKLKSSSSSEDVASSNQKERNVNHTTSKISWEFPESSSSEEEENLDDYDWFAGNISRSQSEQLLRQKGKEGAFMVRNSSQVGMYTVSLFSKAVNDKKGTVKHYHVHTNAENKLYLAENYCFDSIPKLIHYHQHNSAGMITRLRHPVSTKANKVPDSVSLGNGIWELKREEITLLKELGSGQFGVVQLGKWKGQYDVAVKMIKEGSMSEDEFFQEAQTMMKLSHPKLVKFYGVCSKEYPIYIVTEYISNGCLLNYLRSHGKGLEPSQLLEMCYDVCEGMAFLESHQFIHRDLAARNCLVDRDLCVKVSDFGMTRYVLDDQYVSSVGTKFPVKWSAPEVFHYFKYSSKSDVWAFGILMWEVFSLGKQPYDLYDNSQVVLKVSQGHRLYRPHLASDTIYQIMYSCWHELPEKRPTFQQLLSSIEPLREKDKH

BaF3 [5] = assay: Induction of apoptosis in mouse BA/F3 cells expressing NRAS-G12D mutant assessed as increase in cleaved caspase-3 levels at 1 uM after 24 hrs by Western blot analysis; type: functional, cell-based
Outline: (§1)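 Cells treated 24 h with indicated concentrations (1 µM; 5 µM also used in Ba/F3-NRAS-G12D); cleaved PARP, cleaved caspase 3, bcl-2 and MCL1 detected by western blot with actin as loading control.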

BaF3 [6] = assay: Induction of apoptosis in mouse BA/F3 cells expressing NRAS-G12D mutant assessed as decrease in MCL1 levels at 1 uM after 24 hrs by Western blot analysis; type: functional, cell-based; outline: as §1

Chain of Tyrosine-protein kinase CSK (Homo sapiens) (P41240 2-450 limits assumed): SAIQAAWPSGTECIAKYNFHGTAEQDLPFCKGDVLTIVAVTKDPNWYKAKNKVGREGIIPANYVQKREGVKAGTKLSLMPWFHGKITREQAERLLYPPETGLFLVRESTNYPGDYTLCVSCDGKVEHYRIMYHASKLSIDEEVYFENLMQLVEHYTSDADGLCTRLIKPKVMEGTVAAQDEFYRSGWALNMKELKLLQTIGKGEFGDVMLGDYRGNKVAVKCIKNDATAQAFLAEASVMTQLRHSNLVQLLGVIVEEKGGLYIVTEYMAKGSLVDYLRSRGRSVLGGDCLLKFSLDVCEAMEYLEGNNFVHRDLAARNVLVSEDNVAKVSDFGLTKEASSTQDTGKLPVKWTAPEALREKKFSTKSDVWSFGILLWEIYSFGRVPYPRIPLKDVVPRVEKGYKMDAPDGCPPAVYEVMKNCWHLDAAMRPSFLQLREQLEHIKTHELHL

Compound	Tmax [1] [h]	MRT inf [2] [h]	inhibition [3] [%]	Activity (OCI-AML-3) [%]	inhibition [4] [%]	Activity (BaF3 [5])	Activity (BaF3 [6])
Cc1ccc(NC(=O)c2cccc(C(F)(F)F)c2)cc1N1Cc2cnc(N)nc2N(C)C1=O	2.7	18.1	98.9	41.9	99.4	–	–
CC(=O)N1CCN(c2ccc(Nc3ncc4c(n3)N(C)C(=O)N(c3cc(NC(=O)c5cccc(C(F)(F)F)c5)ccc3C)C4)cn2)CC1	–	–	–	–	–	Active	Active

Source: ChEMBL document CHEMBL4196175, “First SAR Study for Overriding NRAS Mutant Driven Acute Myeloid Leukemia” (J Med Chem, 2018)
